In assay [1] the target is T1, Mineralocorticoid receptor (Rattus norvegicus) (UniProt P22199).
T1 sequence (whole entry): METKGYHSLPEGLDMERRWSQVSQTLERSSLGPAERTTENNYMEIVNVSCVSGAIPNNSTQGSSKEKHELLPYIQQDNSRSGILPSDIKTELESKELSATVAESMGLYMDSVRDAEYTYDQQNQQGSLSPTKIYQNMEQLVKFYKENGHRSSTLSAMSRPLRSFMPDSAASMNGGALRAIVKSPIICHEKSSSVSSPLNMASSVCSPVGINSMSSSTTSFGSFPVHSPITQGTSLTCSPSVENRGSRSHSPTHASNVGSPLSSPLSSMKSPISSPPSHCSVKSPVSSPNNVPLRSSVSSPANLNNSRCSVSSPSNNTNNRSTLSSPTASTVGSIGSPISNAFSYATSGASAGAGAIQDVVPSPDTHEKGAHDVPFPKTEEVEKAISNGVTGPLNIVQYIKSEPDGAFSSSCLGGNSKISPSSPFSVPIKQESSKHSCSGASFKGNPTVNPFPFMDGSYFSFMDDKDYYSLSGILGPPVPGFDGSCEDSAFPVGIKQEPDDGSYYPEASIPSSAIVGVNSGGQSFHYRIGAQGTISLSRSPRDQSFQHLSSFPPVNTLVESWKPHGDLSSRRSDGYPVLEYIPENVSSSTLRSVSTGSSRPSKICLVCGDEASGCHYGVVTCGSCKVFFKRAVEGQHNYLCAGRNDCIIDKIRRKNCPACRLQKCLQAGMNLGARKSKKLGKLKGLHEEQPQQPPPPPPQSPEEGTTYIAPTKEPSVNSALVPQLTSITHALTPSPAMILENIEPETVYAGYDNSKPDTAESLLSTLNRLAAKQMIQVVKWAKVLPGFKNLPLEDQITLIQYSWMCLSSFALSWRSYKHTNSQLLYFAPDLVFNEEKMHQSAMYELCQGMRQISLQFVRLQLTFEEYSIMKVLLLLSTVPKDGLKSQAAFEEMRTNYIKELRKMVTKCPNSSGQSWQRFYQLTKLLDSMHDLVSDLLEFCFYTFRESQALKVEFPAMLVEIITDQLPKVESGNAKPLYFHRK
In words: Binding affinity expressed as the percent inhibition of 2x10E-9 M [3H]aldosterone binding to the renal mineralocorticoid receptor by the presence of competing steroid (8x10E-8 M). In short, it runs like this: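 Washed kidney slices from adrenalectomized rats incubated with 2 × 10^-9 M [3H]aldosterone plus 8 × 10^-8 M competing 18-hydroxy steroid and 2 × 10^-8 M dexamethasone, pH 7.2 Tris/phosphate saline buffer with Mg, Ca, dextrose. Homogenized; high-speed supernatant treated with charcoal-dextran to strip free ligand. Bound label counted as cpm/mg protein, nonspecific at 2 × 10^-7 M unlabeled aldosterone. Value is % inhibition; Student's t test vs 0%.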

The target in assay [2] is T1, Mineralocorticoid receptor (Rattus norvegicus). In words: Mineralocorticoid activity in vivo expressed as a ratio (M/DOCA) of the urinary sodium/potassium excretion transformations after deoxy-corticosterone acetate treatment. Type of assay: functional, organism-based. The following applies: Urine. In a few lines:
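Saline-loaded (2.5 mL) adrenalectomized rats given 12 μg DOCA s.c. in oil plus test steroid 2.4 mg/animal s.c. in corn oil. Urine collected 4 h in metabolism cages, then voided by suprapubic pressure. Na and K measured by flame photometry as log(Na × 10/K). Ratio to DOCA-only controls (M/DOCA); >1.23 taken as antagonism, <0.85 as agonism.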

In the case of `CC12CCC(O)CC1=CCC1C2CCC23COC(O)(CO)C2CCC13` (stereo unspecified), the Percent inhibition of [3H]aldosterone binding in assay [1] came to 3.5. Further, the Ratio in assay [2] worked out at 0.71.
Regarding `C[C@@H](O)C1CCC2C3CC=C4CC(O)CCC4(C)C3CCC21CO` (stereo partly specified), in assay [1], the Percent inhibition of [3H]aldosterone binding is 5. In assay [2], the Ratio was determined as 0.89.
`C[C@]12CC[C@H](O)C[C@@H]1CC[C@@H]1[C@@H]2CC[C@]23COC(O)(CO)[C@H]2CC[C@@H]13` (stereo partly specified): the Percent inhibition of [3H]aldosterone binding in assay [1] was 19.5. For the same compound, in assay [2], the Ratio was found to be 1.06.
For `C[C@@H](O)C1CC[C@H]2[C@@H]3CC[C@H]4CC(=O)CCC4(C)[C@H]3CCC12CO` (stereo partly specified), in that order: 13 and 1.03.
Take `C[C@H]1OC(=O)[C@]23CC[C@H]4[C@@H](CC[C@H]5CC(=O)CC[C@@]54C)[C@@H]2CC[C@H]13`: in assay [1], the Percent inhibition of [3H]aldosterone binding worked out at 0. In addition, the Ratio in assay [2] worked out at 0.87.
For `CC(=O)OC[C@]12CC[C@H]3[C@@H](CC[C@H]4C[C@@H](O)CC[C@@]43C)[C@@H]1CC[C@@H]2C(C)=O`, in that order: 14.2 and 1.13.
As for `CC(=O)OCC1(O)OCC23CCC4C(CC=C5CC(O)CCC54C)C2CCC13` (stereo unspecified), in assay [1], the Percent inhibition of [3H]aldosterone binding came out at 7. In addition, the Ratio in assay [2] was 0.55.
In the case of `C[C@@H](O)[C@H]1CC[C@H]2[C@@H]3CC[C@H]4CC(=O)CC[C@]4(C)[C@H]3CC[C@]12CO`, the Percent inhibition of [3H]aldosterone binding in assay [1] is 6.5. Moreover, the Ratio in assay [2] was 0.43.
`CC(=O)OCC1(O)OC[C@]23CC[C@H]4[C@@H](CC[C@H]5C[C@@H](O)CC[C@@]54C)[C@@H]2CC[C@H]13` (stereo partly specified): the Ratio in assay [2] was 0.83.
Turning to `CC(=O)OCC12CCC3C(CCC4=CC(=O)CCC43C)C1CCC2[C@@H](C)O` (stereo partly specified), in assay [1], the Percent inhibition of [3H]aldosterone binding was 13. Moreover, the Ratio in assay [2] was 1.16.
For the compound `C[C@H]1OC(=O)C23CC[C@H]4[C@@H](CC[C@H]5CC(O)CCC54C)[C@@H]2CCC13` (stereo partly specified), the Ratio in assay [2] was 0.61.
Take `CC(=O)OCC1(O)OC[C@]23CC[C@H]4[C@@H](CC[C@H]5CC(=O)CC[C@@]54C)[C@@H]2CC[C@H]13` (stereo partly specified): in assay [1], the Percent inhibition of [3H]aldosterone binding was 20. Also, the Ratio in assay [2] stood at 0.96.
For `CC(=O)OCC12CCC3C(CC=C4CC(O)CCC43C)C1CCC2C(C)=O` (stereo unspecified), in that order: 0 and 1.95.
Turning to `CC1(O)OCC23CC[C@H]4[C@@H](CC[C@H]5CC(O)CCC54C)[C@@H]2CCC13` (stereo partly specified), the Percent inhibition of [3H]aldosterone binding in assay [1] amounted to 30. For the same compound, the Ratio in assay [2] is 0.92.
For `CC(=O)OC[C@]12CC[C@H]3[C@@H](CC[C@H]4CC(=O)CC[C@@]43C)[C@@H]1CC[C@@H]2[C@@H](C)O`, the Percent inhibition of [3H]aldosterone binding in assay [1] was 10.5. Besides, in assay [2], the Ratio is 1.16.
Take `CC1(O)OCC23CC[C@H]4[C@@H](CC[C@H]5CC(=O)CCC54C)[C@@H]2CCC13` (stereo partly specified): in assay [1], the Percent inhibition of [3H]aldosterone binding is 8.3. Besides, the Ratio in assay [2] was determined as 0.91.
For the compound `CC1(O)OCC23CCC4C(CCC5=CC(=O)CCC54C)C2CCC13` (stereo unspecified), in assay [1], the Percent inhibition of [3H]aldosterone binding was 34.5. The Ratio in assay [2] stood at 0.76.
On to `C[C@H]1OC(=O)C23CCC4C(CCC5=CC(=O)CCC54C)C2CCC13` (stereo partly specified), for which the Percent inhibition of [3H]aldosterone binding in assay [1] came out at 65. Also, the Ratio in assay [2] was 1.32.
For `CC1(O)OC[C@]23CC[C@H]4[C@@H](CCC5C[C@@H](O)CC[C@@]54C)[C@@H]2CC[C@H]13` (stereo partly specified), the Ratio in assay [2] was determined as 0.91.
As to `CC(=O)OCC1(O)OCC23CC[C@H]4[C@@H](CC[C@H]5CC(O)CCC54C)[C@@H]2CCC13` (stereo partly specified), in assay [1], the Percent inhibition of [3H]aldosterone binding came out at 0. For the same compound, the Ratio in assay [2] came to 1.1.
For `CC12CCC(O)C[C@@H]1CC[C@H]1[C@@H]3CCC4C(O)(CO)OCC43CC[C@@H]12` (stereo partly specified), in that order: 0 and 0.96.
For `CC(=O)OCC12CC[C@H]3[C@@H](CC[C@H]4CC(=O)CCC43C)[C@@H]1CCC2[C@@H](C)O` (stereo partly specified), in that order: 17 and 0.93.
For `C[C@H]1OC(=O)C23CC[C@H]4[C@@H](CC[C@H]5CC(=O)CCC54C)[C@@H]2CCC13` (stereo partly specified), in that order: 10.5 and 0.96.
As for `C[C@@H](O)C1CC[C@H]2[C@@H]3CC[C@H]4CC(O)CCC4(C)[C@H]3CCC12CO` (stereo partly specified), the Percent inhibition of [3H]aldosterone binding in assay [1] was found to be 23.5. The Ratio in assay [2] came out at 0.72.
With `CC(=O)OCC1(O)OCC23CCC4C(CCC5=CC(=O)CCC54C)C2CCC13` (stereo unspecified), the Percent inhibition of [3H]aldosterone binding in assay [1] was 34. Besides, in assay [2], the Ratio is 0.71.
In the case of `C[C@@H](O)C1CCC2C3CCC4=CC(=O)CCC4(C)C3CCC21CO` (stereo partly specified), the Percent inhibition of [3H]aldosterone binding in assay [1] was 34.3. Besides, the Ratio in assay [2] was found to be 1.33.
In the case of `C[C@]12CCC(=O)C[C@@H]1CC[C@@H]1[C@@H]2CC[C@]23COC(O)(CO)[C@H]2CC[C@@H]13` (stereo partly specified), the Percent inhibition of [3H]aldosterone binding in assay [1] amounted to 32. The Ratio in assay [2] was determined as 0.78.
For `C[C@H]1OC(=O)C23CCC4C(CC=C5CC(O)CCC54C)C2CCC13` (stereo partly specified), in that order: 12.5 and 0.72.
Turning to `CC1(O)OCC23CCC4C(CC=C5CC(O)CCC54C)C2CCC13` (stereo unspecified), the Percent inhibition of [3H]aldosterone binding in assay [1] amounted to 10.1. Also, the Ratio in assay [2] amounted to 0.5.
For `CC(=O)OCC12CCC3C(CCC4=CC(=O)CCC43C)C1CCC2C(C)=O` (stereo unspecified), in that order: 25.5 and 1.19.
For the compound `CC12CCC(=O)C=C1CCC1C2CCC23COC(O)(CO)C2CCC13` (stereo unspecified), in assay [1], the Percent inhibition of [3H]aldosterone binding stood at 29.5. For the same compound, the Ratio in assay [2] turned out to be 0.54.
For `CC(=O)OC[C@]12CC[C@H]3[C@@H](CC[C@H]4CC(=O)CC[C@@]43C)[C@@H]1CC[C@@H]2C(C)=O`, the Percent inhibition of [3H]aldosterone binding in assay [1] is 0. Further, the Ratio in assay [2] was found to be 1.08.
As to `CC1(O)OC[C@]23CC[C@H]4[C@@H](CC[C@H]5CC(=O)CC[C@@]54C)[C@@H]2CC[C@H]13` (stereo partly specified), in assay [1], the Percent inhibition of [3H]aldosterone binding stood at 0. The Ratio in assay [2] came out at 1.01.
For the compound `CC(=O)OCC1(O)OCC23CC[C@H]4[C@@H](CC[C@H]5CC(=O)CCC54C)[C@@H]2CCC13` (stereo partly specified), the Percent inhibition of [3H]aldosterone binding in assay [1] was determined as 20. Further, the Ratio in assay [2] came to 0.8.
On to `CC(=O)OCC12CC[C@H]3[C@@H](CC[C@H]4CC(=O)CCC43C)[C@@H]1CCC2C(C)=O` (stereo partly specified), for which, in assay [1], the Percent inhibition of [3H]aldosterone binding came out at 0. Further, in assay [2], the Ratio was 1.1.
As for `CC12CCC(=O)C[C@@H]1CC[C@H]1[C@@H]3CCC4C(O)(CO)OCC43CC[C@@H]12` (stereo partly specified), in assay [1], the Percent inhibition of [3H]aldosterone binding stood at 3. Besides, the Ratio in assay [2] was found to be 0.69.
Take `CC(=O)OCC12CC[C@H]3[C@@H](CC[C@H]4CC(O)CCC43C)[C@@H]1CCC2C(C)=O` (stereo partly specified): the Percent inhibition of [3H]aldosterone binding in assay [1] was 0. In addition, in assay [2], the Ratio was 0.99.
